# Laboratory results taken from ChEMBL document CHEMBL3739379, “Anti-Candida activity and cytotoxicity of a large library of new N-substituted-1,3-thiazolidin-4-one derivatives” (Eur J Med Chem, 2016).
# Tested on: Staphylococcus aureus
# Test: Antibacterial activity against Staphylococcus aureus after 18 to 22 hrs by broth microdilution method
# Format: functional
# Details: not given
# In short: (§1)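 Broth microdilution per NCCLS in Mueller-Hinton II broth; isolates subcultured for purity. Compounds dissolved in DMSO, serial dilutions 256 to 0.5 µg/mL; inoculum 10^5/mL. Controls: organism without compound, medium only. Incubation 18 to 22 h at 35 °C. MIC is the lowest concentration giving complete growth inhibition, read by unaided eye.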
row,Structure (SMILES),MIC [µg/mL]
1,CC1CCCC/C1=N\N=C1/SCC(=O)N1Cc1cccc2ccccc12 (stereo not given),> 256
2,O=C1c2ccccc2C(=O)N1CN1C(=O)CS/C1=N\N=C1CCCCC1,> 256
3,CC1CC/C(=N\N=C2/SCC(=O)N2Cc2ccc([N+](=O)[O-])cc2)C1 (stereo not given),> 256
4,C/C(=N\N=C1/SCC(=O)N1Cc1ccc([N+](=O)[O-])cc1)c1ccccn1,> 256
5,C/C(=N\N=C1/SCC(=O)N1Cc1cccc2ccccc12)c1ccccn1,> 256

# Tested on: Candida tropicalis
# Test: Antifungal activity against Candida tropicalis clinical isolate after 24 hrs by sabouraud dextrose broth based microdilution method
# Format: functional
# Details: not given
# In short: (§2)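 Clinical isolates identified by conventional methods and subcultured for purity. Broth microdilution per NCCLS in Sabouraud dextrose broth; compounds dissolved in DMSO and serially diluted; inoculum 10^3/mL. Controls: fungi without compound, medium only. Incubated 24 h at 37 °C. MIC is the lowest concentration with complete growth inhibition by unaided eye. Values are geometric means over isolates per species.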
row,Structure (SMILES),MIC [µg/mL]
1,CC1CCCC/C1=N\N=C1/SCC(=O)N1Cc1cccc2ccccc12 (stereo not given),4
2,O=C1c2ccccc2C(=O)N1CN1C(=O)CS/C1=N\N=C1CCCCC1,8
3,CC1CC/C(=N\N=C2/SCC(=O)N2Cc2ccc([N+](=O)[O-])cc2)C1 (stereo not given),128
4,C/C(=N\N=C1/SCC(=O)N1Cc1ccc([N+](=O)[O-])cc1)c1ccccn1,4
5,C/C(=N\N=C1/SCC(=O)N1Cc1cccc2ccccc12)c1ccccn1,2

# Tested on: Nakaseomyces glabratus
# Test: Antifungal activity against Candida glabrata clinical isolate after 24 hrs by sabouraud dextrose broth based microdilution method
# Format: functional
# Details: not given
# In short: as §2
row,Structure (SMILES),MIC [µg/mL]
1,CC1CCCC/C1=N\N=C1/SCC(=O)N1Cc1cccc2ccccc12 (stereo not given),8
2,O=C1c2ccccc2C(=O)N1CN1C(=O)CS/C1=N\N=C1CCCCC1,16
3,CC1CC/C(=N\N=C2/SCC(=O)N2Cc2ccc([N+](=O)[O-])cc2)C1 (stereo not given),16
4,C/C(=N\N=C1/SCC(=O)N1Cc1ccc([N+](=O)[O-])cc1)c1ccccn1,32
5,C/C(=N\N=C1/SCC(=O)N1Cc1cccc2ccccc12)c1ccccn1,2

# Tested on: Enterobacter sp.
# Test: Antibacterial activity against Enterobacter sp. after 18 to 22 hrs by broth microdilution method
# Format: functional
# Details: not given
# In short: as §1
row,Structure (SMILES),MIC [µg/mL]
1,CC1CCCC/C1=N\N=C1/SCC(=O)N1Cc1cccc2ccccc12 (stereo not given),> 256
2,O=C1c2ccccc2C(=O)N1CN1C(=O)CS/C1=N\N=C1CCCCC1,> 256
3,CC1CC/C(=N\N=C2/SCC(=O)N2Cc2ccc([N+](=O)[O-])cc2)C1 (stereo not given),> 256
4,C/C(=N\N=C1/SCC(=O)N1Cc1ccc([N+](=O)[O-])cc1)c1ccccn1,> 256
5,C/C(=N\N=C1/SCC(=O)N1Cc1cccc2ccccc12)c1ccccn1,> 256

# Tested on: [Candida] sake
# Test: Antifungal activity against Candida sake clinical isolate after 24 hrs by sabouraud dextrose broth based microdilution method
# Format: functional
# Details: Fermentozyma sake
# In short: as §2
row,Structure (SMILES),MIC [µg/mL]
1,CC1CCCC/C1=N\N=C1/SCC(=O)N1Cc1cccc2ccccc12 (stereo not given),2
2,O=C1c2ccccc2C(=O)N1CN1C(=O)CS/C1=N\N=C1CCCCC1,32
3,CC1CC/C(=N\N=C2/SCC(=O)N2Cc2ccc([N+](=O)[O-])cc2)C1 (stereo not given),256
4,C/C(=N\N=C1/SCC(=O)N1Cc1ccc([N+](=O)[O-])cc1)c1ccccn1,4
5,C/C(=N\N=C1/SCC(=O)N1Cc1cccc2ccccc12)c1ccccn1,2

# Tested on: Candida albicans
# Test: Antifungal activity against Candida albicans clinical isolate after 24 hrs by sabouraud dextrose broth based microdilution method
# Format: functional
# Details: not given
# In short: as §2
row,Structure (SMILES),MIC [µg/mL]
1,CC1CCCC/C1=N\N=C1/SCC(=O)N1Cc1cccc2ccccc12 (stereo not given),4
2,O=C1c2ccccc2C(=O)N1CN1C(=O)CS/C1=N\N=C1CCCCC1,8
3,CC1CC/C(=N\N=C2/SCC(=O)N2Cc2ccc([N+](=O)[O-])cc2)C1 (stereo not given),2
4,C/C(=N\N=C1/SCC(=O)N1Cc1ccc([N+](=O)[O-])cc1)c1ccccn1,4
5,C/C(=N\N=C1/SCC(=O)N1Cc1cccc2ccccc12)c1ccccn1,2

# Tested on: Staphylococcus warneri
# Test: Antibacterial activity against Staphylococcus warneri after 18 to 22 hrs by broth microdilution method
# Format: functional
# Details: not given
# In short: as §1
row,Structure (SMILES),MIC [µg/mL]
1,CC1CCCC/C1=N\N=C1/SCC(=O)N1Cc1cccc2ccccc12 (stereo not given),> 256
2,O=C1c2ccccc2C(=O)N1CN1C(=O)CS/C1=N\N=C1CCCCC1,> 256
3,CC1CC/C(=N\N=C2/SCC(=O)N2Cc2ccc([N+](=O)[O-])cc2)C1 (stereo not given),> 256
4,C/C(=N\N=C1/SCC(=O)N1Cc1ccc([N+](=O)[O-])cc1)c1ccccn1,> 256
5,C/C(=N\N=C1/SCC(=O)N1Cc1cccc2ccccc12)c1ccccn1,> 256

# Tested on: Pichia kudriavzevii
# Test: Antifungal activity against Candida krusei clinical isolate after 24 hrs by sabouraud dextrose broth based microdilution method
# Format: functional
# Details: not given
# In short: as §2
row,Structure (SMILES),MIC [µg/mL]
1,CC1CCCC/C1=N\N=C1/SCC(=O)N1Cc1cccc2ccccc12 (stereo not given),16
2,O=C1c2ccccc2C(=O)N1CN1C(=O)CS/C1=N\N=C1CCCCC1,16
3,CC1CC/C(=N\N=C2/SCC(=O)N2Cc2ccc([N+](=O)[O-])cc2)C1 (stereo not given),256
4,C/C(=N\N=C1/SCC(=O)N1Cc1ccc([N+](=O)[O-])cc1)c1ccccn1,32
5,C/C(=N\N=C1/SCC(=O)N1Cc1cccc2ccccc12)c1ccccn1,2

# Tested on: Enterococcus faecalis
# Test: Antibacterial activity against […] faecalis after 18 to 22 hrs by broth microdilution method
# Format: functional
# Details: not given
# In short: as §1
row,Structure (SMILES),MIC [µg/mL]
1,CC1CCCC/C1=N\N=C1/SCC(=O)N1Cc1cccc2ccccc12 (stereo not given),> 256
2,O=C1c2ccccc2C(=O)N1CN1C(=O)CS/C1=N\N=C1CCCCC1,> 256
3,CC1CC/C(=N\N=C2/SCC(=O)N2Cc2ccc([N+](=O)[O-])cc2)C1 (stereo not given),> 256
4,C/C(=N\N=C1/SCC(=O)N1Cc1ccc([N+](=O)[O-])cc1)c1ccccn1,> 256
5,C/C(=N\N=C1/SCC(=O)N1Cc1cccc2ccccc12)c1ccccn1,> 256

# Tested on: Klebsiella oxytoca
# Test: Antibacterial activity against Klebsiella oxytoca after 18 to 22 hrs by broth microdilution method
# Format: functional
# Details: not given
# In short: as §1
row,Structure (SMILES),MIC [µg/mL]
1,CC1CCCC/C1=N\N=C1/SCC(=O)N1Cc1cccc2ccccc12 (stereo not given),> 256
2,O=C1c2ccccc2C(=O)N1CN1C(=O)CS/C1=N\N=C1CCCCC1,> 256
3,CC1CC/C(=N\N=C2/SCC(=O)N2Cc2ccc([N+](=O)[O-])cc2)C1 (stereo not given),> 256
4,C/C(=N\N=C1/SCC(=O)N1Cc1ccc([N+](=O)[O-])cc1)c1ccccn1,> 256
5,C/C(=N\N=C1/SCC(=O)N1Cc1cccc2ccccc12)c1ccccn1,> 256

# Tested on: Staphylococcus haemolyticus
# Test: Antibacterial activity against Staphylococcus haemolyticus after 18 to 22 hrs by broth microdilution method
# Format: functional
# Details: not given
# In short: as §1
row,Structure (SMILES),MIC [µg/mL]
1,CC1CCCC/C1=N\N=C1/SCC(=O)N1Cc1cccc2ccccc12 (stereo not given),> 256
2,O=C1c2ccccc2C(=O)N1CN1C(=O)CS/C1=N\N=C1CCCCC1,> 256
3,CC1CC/C(=N\N=C2/SCC(=O)N2Cc2ccc([N+](=O)[O-])cc2)C1 (stereo not given),> 256
4,C/C(=N\N=C1/SCC(=O)N1Cc1ccc([N+](=O)[O-])cc1)c1ccccn1,> 256
5,C/C(=N\N=C1/SCC(=O)N1Cc1cccc2ccccc12)c1ccccn1,> 256

# Tested on: Candida parapsilosis
# Test: Antifungal activity against Candida parapsilosis clinical isolate after 24 hrs by sabouraud dextrose broth based microdilution method
# Format: functional
# Details: Lodderomyces parapsilosis
# In short: as §2
row,Structure (SMILES),MIC [µg/mL]
1,CC1CCCC/C1=N\N=C1/SCC(=O)N1Cc1cccc2ccccc12 (stereo not given),16
2,O=C1c2ccccc2C(=O)N1CN1C(=O)CS/C1=N\N=C1CCCCC1,8
3,CC1CC/C(=N\N=C2/SCC(=O)N2Cc2ccc([N+](=O)[O-])cc2)C1 (stereo not given),64
4,C/C(=N\N=C1/SCC(=O)N1Cc1ccc([N+](=O)[O-])cc1)c1ccccn1,4
5,C/C(=N\N=C1/SCC(=O)N1Cc1cccc2ccccc12)c1ccccn1,2

# Tested on: Escherichia coli
# Test: Antibacterial activity against Escherichia coli at after 18 to 22 hrs by broth microdilution method
# Format: functional
# Details: not given
# In short: as §1
row,Structure (SMILES),MIC [µg/mL]
1,CC1CCCC/C1=N\N=C1/SCC(=O)N1Cc1cccc2ccccc12 (stereo not given),> 256
2,O=C1c2ccccc2C(=O)N1CN1C(=O)CS/C1=N\N=C1CCCCC1,> 256
3,CC1CC/C(=N\N=C2/SCC(=O)N2Cc2ccc([N+](=O)[O-])cc2)C1 (stereo not given),> 256
4,C/C(=N\N=C1/SCC(=O)N1Cc1ccc([N+](=O)[O-])cc1)c1ccccn1,> 256
5,C/C(=N\N=C1/SCC(=O)N1Cc1cccc2ccccc12)c1ccccn1,> 256

# Tested on: Proteus mirabilis
# Test: Antibacterial activity against Proteus mirabilis after 18 to 22 hrs by broth microdilution method
# Format: functional
# Details: not given
# In short: as §1
row,Structure (SMILES),MIC [µg/mL]
1,CC1CCCC/C1=N\N=C1/SCC(=O)N1Cc1cccc2ccccc12 (stereo not given),> 256
2,O=C1c2ccccc2C(=O)N1CN1C(=O)CS/C1=N\N=C1CCCCC1,> 256
3,CC1CC/C(=N\N=C2/SCC(=O)N2Cc2ccc([N+](=O)[O-])cc2)C1 (stereo not given),> 256
4,C/C(=N\N=C1/SCC(=O)N1Cc1ccc([N+](=O)[O-])cc1)c1ccccn1,> 256
5,C/C(=N\N=C1/SCC(=O)N1Cc1cccc2ccccc12)c1ccccn1,> 256
